According to ChEMBL document CHEMBL1141276, “Cytotoxic and Antihaptotactic beauvericin analogues from precursor-directed biosynthesis with the insect pathogen Beauveria bassiana ATCC 7159” (J Nat Prod, 2007):

Assays:
[1] = Antihaptotactic activity in human PC-3M cells assessed as inhibition of cell migration by wound healing assay; type: functional, cell-based
In short: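 Wound-healing (scratch) migration assay on a PC-3M monolayer, with the wound closure quantified. The result is the IC50 for inhibition of migration in µM, averaged from 2–4 independent experiments with 4 replicates each.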

[2] = Cytotoxicity against human PC-3M cells by MTT assay; type: functional, cell-based
In short: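 Tetrazolium (MTT) cytotoxicity assay on monolayers of the metastatic prostate cancer line PC-3M. The result is given as IC50 in µM, averaged from 2–4 independent experiments with 4 replicates each.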

[3] = Ratio of cytotoxic IC50 to antihaptotactic IC50 in PC-3M cells; type: functional, Homo sapiens
In short: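 Index computed as the MTT cytotoxicity IC50 divided by the wound-healing antihaptotactic IC50. Both IC50s were measured in PC-3M cells, each averaged from 2–4 independent experiments with 4 replicates.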

| Compound | IC50 [1] [µM] | IC50 [2] [µM] | Ratio [3] |
| --- | --- | --- | --- |
| CC[C@H]1OC(=O)[C@H](Cc2ccccc2)N(C)C(=O)[C@@H](C(C)C)OC(=O)[C@H](Cc2ccccc2)N(C)C(=O)[C@@H](C(C)C)OC(=O)[C@H](Cc2ccccc2)N(C)C1=O [BEAUVERICIN G1] | 3.8 | 5 | 1.3 |
| CC[C@H]1OC(=O)[C@H](Cc2ccccc2)N(C)C(=O)[C@@H](CC)OC(=O)[C@H](Cc2ccccc2)N(C)C(=O)[C@@H](C(C)C)OC(=O)[C@H](Cc2ccccc2)N(C)C1=O [BEAUVERICIN G2] | 7.6 | 10.4 | 1.4 |
| CC[C@H]1OC(=O)[C@H](Cc2ccccc2)N(C)C(=O)[C@@H](CC)OC(=O)[C@H](Cc2ccccc2)N(C)C(=O)[C@@H](CC)OC(=O)[C@H](Cc2ccccc2)N(C)C1=O [BEAUVERICIN G3] | 17.2 | 16.3 | 0.9 |
| CC(C)[C@H]1OC(=O)[C@H](Cc2cccc(F)c2)N(C)C(=O)[C@@H](C(C)C)OC(=O)[C@H](Cc2ccccc2)N(C)C(=O)[C@@H](C(C)C)OC(=O)[C@H](Cc2ccccc2)N(C)C1=O [BEAUVERICIN H1] | 3.2 | 7.4 | 2.3 |
| CC(C)[C@H]1OC(=O)[C@H](Cc2cccc(F)c2)N(C)C(=O)[C@@H](C(C)C)OC(=O)[C@H](Cc2cccc(F)c2)N(C)C(=O)[C@@H](C(C)C)OC(=O)[C@H](Cc2ccccc2)N(C)C1=O [BEAUVERICIN H2] | 3.2 | 6.2 | 1.9 |
| CC(C)[C@H]1OC(=O)[C@H](Cc2cccc(F)c2)N(C)C(=O)[C@@H](C(C)C)OC(=O)[C@H](Cc2cccc(F)c2)N(C)C(=O)[C@@H](C(C)C)OC(=O)[C@H](Cc2cccc(F)c2)N(C)C1=O [BEAUVERICIN H3] | 3.2 | 4.4 | 1.4 |
| CC(C)[C@@H]1OC(=O)[C@@H](Cc2ccccc2)N(C)C(=O)[C@H](C(C)C)OC(=O)[C@@H](Cc2ccccc2)N(C)C(=O)[C@H](C(C)C)OC(=O)[C@@H](Cc2ccccc2)N(C)C1=O [BEAUVERICIN] | 3.5 | 8 | 2.3 |
